These results are taken from PubChem BioAssay.

A short description of assay [1]: inhibitors of TNFa-induced NFkB p65 translocation, primary screen, imaging, HUVEC, MLSMR starter and 10KST1 sets (AID 438;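 active = inhibition above 20% together with a positive visual image hit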;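 note: compound added about 3h40 before a 20 min TNFalpha stimulation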;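 for inhibition: signal is the nuclear over cytoplasmic p65 intensity ratio per well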). The following applies: HUVEC TNFa-induced p65 nuclear translocation; cell count: measured here: nuclei count (cytotoxicity indicator), at 2.08 µM; inhibition: at 2 µM, stronger effect = higher value, 0% TNFa-plus-vehicle, 100% no-TNFa wells.
A short description of assay [2]: endothelial E-selectin expression blockers – imaging, HUVEC, immunofluorescence, MLSMR starter and 10KST1 sets, primary screen (AID 487;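 active = visually confirmed hit in the image check and inhibition above 20%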;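 for inhibition: signal is fraction of cell area covered by stained E-selectin grains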;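 for nuclei count: 100% = median nuclei count of all wells on the same plate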). The following applies: HUVEC TNFalpha-induced E-selectin immunofluorescence imaging, at 2 µM; inhibition: stronger effect = higher value; nuclei count: measured here: cell number, toxicity.
The nature of assay [3]: Primary imaging screen for DUSP6 inhibitors that restore phospho-Erk in transfected HeLa cells, chemical complementation (AID 609;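 active = compounds giving at least 50% inhibition in the cell-based MKP-3 phosphatase rescue imaging test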;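 for inhibition: phospho-Erk level distribution per well compared with pooled transfected vehicle control wells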). The following applies: HeLa MKP-3 transfected, phospho-Erk imaging KS statistic, at 10 µM, cells stimulated with TPA for 15 min.
Assay [4] deals with Dual specificity protein phosphatase 6 (Homo sapiens) (UniProt Q16828). The description is as above. The following applies: HeLa MKP-3 transfected, phospho-Erk imaging KS statistic; at 10 µM; stronger effect = higher value; cells stimulated with TPA for 15 min.
Assay [5] has as its target Voltage-gated potassium channel subunit beta-2 (Rattus norvegicus) (UniProt P62483). Put plainly: inhibitors of rat Kvbeta2 reductase activity – biochemical, NADPH fluorescence, primary screen (AID 622;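 active = fluorescence slope higher than the sample average by over 3 SD, cut at about -0.22 in these data, passing the limit was not always enough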;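 note: slope of raw intensity against log time taken from 70 to 1610 s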). The following applies: recombinant KvBeta, 4-cyanobenzaldehyde reduction, at 10 µM, stronger effect = higher value.
Assay [6] has the same target. Briefly: enhancers of rat Kvbeta2 NADPH turnover – biochemical, NADPH fluorescence, primary screen (AID 623;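 active = NADPH fluorescence slope more negative than the mean of all samples by about 3 SD, 99.7% confidence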;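 note: fluorescence intensity change per second fitted from 20 to 320 s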). Particulars: Recombinant KvBeta, NADPH fluorescence decrease slope, 10 min; at 10 µM; stronger effect = lower value.
In assay [7] the target is Muscarinic acetylcholine receptor M4 (Homo sapiens) (UniProt P08173). Briefly: M4-linked GIRK flux change, two-sided – cell-based, HEK293 M4/GIRK, thallium flux, BTC-AM, M4 allosteric agonist project, primary screen (AID 625;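 active = fluorescence slope after compound addition differing from the mean of all tested samples at 99.7% confidence, mostly higher but some lower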;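 note: thallium influx through GIRK channels coupled to M4 in HEK293 cells with BTC-AM dye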). Particulars: at 10 µM, actives lie on both sides. The gist of the method: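 assay system = HEK293 cells with M4 receptor and GIRK channels | medium = pH 7.3 thallium assay buffer | doses = 10 µM final, single point | timing = cells overnight at 37 °C, BTC-AM loading 1 h, reads 2 min total | signal = BTC-AM fluorescence, 1 Hz kinetic reads | read-out = post-addition slope, 15–24 s, of baseline-normalized fluorescence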

The nature of assay [8]: inhibitors of larval lipid processing in zebrafish, primary screen, whole organism, PED6 fluorescence, gall bladder and intestine (AID 686).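 Note: larvae 5 to 7 days old with five fish per well; signal comes from phospholipase A2 cleavage of quenched PED6 carried via bile; overnight exposure to compound and PED6 before scoring.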 The following applies: Zebrafish larvae PED6 lipid processing, fluorescence scoring; screened at 20 µM (by protocol). The gist of the method: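 Also added: quenched phospholipase substrate PED6, 100 nM final, ingested by larvae; System: zebrafish larvae, 5-7 d; Quantity: 5 larvae per well; Compound: 20 µM single dose; Schedule: overnight compound and PED6 incubation; Read-out: visual per-well fluorescence inhibition score; Measured by: By-eye fluorescence microscopy; Medium: E3.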

Assay [9] in a line: loss of swimming-algae plug formation – whole organism, Chlamydomonas reinhardtii, WT vs cilia-less mutant, absorbance, 96-well, primary screen (AID 463189;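 active = inhibition at or above 50% relative to wild type and mutant plate controls; inactive = inhibition below 50%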;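 note: 0% = wild type cc124 cells in DMSO and 100% = ciliumless bld1 mutant cells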). The following applies: Chlamydomonas reinhardtii gravitaxis, OD600 absorbance, 2 days; at 10 µM; stronger effect = higher value.
Setting [10] is: measured here: cell density z-score.
The mark [11] stands for this setting: measured here: nuclear c-Myc green intensity z-score.
Setting [12] is: measured here: nuclear pErk red intensity z-score, stronger effect = higher value.

Active and inactive are the calls of the source.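 Rule for the calls, unless noted: active = a full or partial loss of lipid-probe fluorescence in the fish gall bladder, intestine or both, judged by eye; inactive = no fluorescence loss, or compound toxic to the fish.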

Chain of Dual specificity protein phosphatase 6 (Homo sapiens) (Q16828 whole entry, looked up): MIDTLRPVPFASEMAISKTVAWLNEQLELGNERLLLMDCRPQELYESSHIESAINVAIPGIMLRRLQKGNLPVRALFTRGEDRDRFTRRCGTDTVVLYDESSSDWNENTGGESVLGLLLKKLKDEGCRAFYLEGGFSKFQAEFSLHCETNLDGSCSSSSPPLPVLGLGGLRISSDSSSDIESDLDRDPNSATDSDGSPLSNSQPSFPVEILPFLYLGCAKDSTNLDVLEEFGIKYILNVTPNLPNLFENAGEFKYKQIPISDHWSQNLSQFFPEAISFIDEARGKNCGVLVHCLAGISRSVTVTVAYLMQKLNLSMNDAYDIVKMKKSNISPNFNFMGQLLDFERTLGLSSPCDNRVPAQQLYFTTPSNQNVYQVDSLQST
Chain of Muscarinic acetylcholine receptor M4 (Homo sapiens) (P08173 whole entry, looked up): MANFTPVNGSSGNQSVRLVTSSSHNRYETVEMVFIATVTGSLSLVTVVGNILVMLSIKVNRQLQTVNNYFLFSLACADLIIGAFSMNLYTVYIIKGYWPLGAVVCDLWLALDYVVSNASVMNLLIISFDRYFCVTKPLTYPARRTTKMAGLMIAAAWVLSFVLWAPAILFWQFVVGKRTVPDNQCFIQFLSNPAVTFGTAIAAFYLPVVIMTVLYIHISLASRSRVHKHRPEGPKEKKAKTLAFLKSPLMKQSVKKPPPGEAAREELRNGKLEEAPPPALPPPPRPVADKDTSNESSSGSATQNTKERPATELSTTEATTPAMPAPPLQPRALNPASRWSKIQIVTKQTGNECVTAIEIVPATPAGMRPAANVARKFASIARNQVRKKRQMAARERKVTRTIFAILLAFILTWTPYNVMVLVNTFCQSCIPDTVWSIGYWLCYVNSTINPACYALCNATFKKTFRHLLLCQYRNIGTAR
Chain of Voltage-gated potassium channel subunit beta-2 (Rattus norvegicus) (P62483 whole entry, looked up): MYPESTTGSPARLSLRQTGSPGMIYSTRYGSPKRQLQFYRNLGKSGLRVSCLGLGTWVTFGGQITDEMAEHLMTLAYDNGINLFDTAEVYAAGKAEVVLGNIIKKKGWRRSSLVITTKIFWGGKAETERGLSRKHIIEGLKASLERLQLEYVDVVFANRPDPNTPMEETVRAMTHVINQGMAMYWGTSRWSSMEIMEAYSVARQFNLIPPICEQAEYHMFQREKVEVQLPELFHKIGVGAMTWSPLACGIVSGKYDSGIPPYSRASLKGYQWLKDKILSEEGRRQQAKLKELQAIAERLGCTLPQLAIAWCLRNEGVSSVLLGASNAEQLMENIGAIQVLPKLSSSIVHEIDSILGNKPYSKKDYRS

As to `CCCCN(C(=O)CCC(=O)O)C1CC(=O)N(c2ccc(OCCC)cc2)C1=O` (centres undefined), the cell count in assay [1] stood at 639. In addition, the inhibition in assay [1] was 5.2% (inactive); in assay [2], -33% (inactive); in assay [4], -9.53% (inactive); in [9], -0.122% (inactive). Further, the nuclei count in [2] is 116%. The figures for the z-score in assay [3] (setting [10]), in assay [3] (setting [11]) and in assay [3] (setting [12]) were -0.992, -0.45 and -0.105, respectively. In addition, the fluorescence slope was -0.464 (inactive) in assay [5] and 0.00463 (inactive) in assay [7]. In [6], the NADPH fluorescence slope was -2.3e-05 (inactive). For the same compound, the outcome in assay [8] was inactive.
Regarding `CC(C)CNC(=O)c1c(N)n(/N=C/c2cccnc2)c2nc3ccccc3nc12`, in [1], the cell count was determined as 412. Besides, the inhibition is -2.8% (inactive) in assay [1], -18% (inactive) in assay [2], 17.7% (inactive) in assay [4] and 35.6% (inactive) in assay [9]. Further, the nuclei count in assay [2] was determined as 105%. The z-score was 1.93 in [3] (setting [10]), -1.56 in [3] (setting [11]) and -0.113 in assay [3] (setting [12]). Besides, the fluorescence slope was -0.347 (inactive) in assay [5] and 0.00594 (inactive) in [7]. Further, the NADPH fluorescence slope in assay [6] is 4.3e-06 (inactive). Besides, in assay [8], the compound was classed as inactive.
As to `CCOC(=O)C1=Nc2ccccc2C1=[N+]=[N-]`, the cell count in assay [1] turned out to be 714. The inhibition in [1] is -2.2% (inactive); in assay [2], 6.6% (inactive); in assay [4], -5.95% (inactive); in [9] it was 152% (active). For the same compound, the nuclei count in [2] amounted to 179%. For the same compound, the z-score is -0.487 in assay [3] (setting [10]), 0.636 in assay [3] (setting [11]) and 1.84 in assay [3] (setting [12]). Besides, the figures for the fluorescence slope in assay [5] and in assay [7] were -0.477 (inactive) and 0.00733 (inactive), respectively. For the same compound, in assay [6], the NADPH fluorescence slope was -4.9e-05 (inactive). In addition, in assay [8], the outcome was inactive.
Consider `CCCC1CC(=O)OC1(C)C(=O)CSc1n[nH]c(-c2ccccc2)n1` (centres undefined), for which the cell count in assay [1] was 686. Besides, the inhibition is -3.7% (inactive) in [1], -35.6% (inactive) in [2], -9.66% (inactive) in assay [4] and -3.69% (inactive) in [9]. This compound yielded a nuclei count in assay [2] of 142%. Besides, the z-score in [3] (setting [10]) was 0.882; in assay [3] (setting [11]), 0.0839; in assay [3] (setting [12]), -0.223. The fluorescence slope in [5] is -0.472 (inactive); in [7] it was 0.00594 (inactive). In assay [6], the NADPH fluorescence slope is -1.5e-05 (inactive). Further, the outcome in assay [8] is “active; no signal in intestine only”.
As to `CCO/C(C)=N/n1c2nc3ccccc3nc2c2c(=O)n(Cc3ccccc3Cl)c(C)nc21`, in assay [1], the cell count came out at 649. The inhibition in assay [1] was -3.5% (inactive); in [2], -201% (inactive); in assay [4], 9.37% (inactive); in assay [9], 12.7% (inactive). In addition, the nuclei count in assay [2] turned out to be 159%. Besides, the z-score is -0.0584 in assay [3] (setting [10]), -0.543 in [3] (setting [11]) and -0.0329 in assay [3] (setting [12]). Moreover, the values for the fluorescence slope in assay [5] and in [7] were -0.455 (inactive) and 0.00359 (inactive), respectively. Besides, the NADPH fluorescence slope in assay [6] is -3.5e-05 (inactive). For the same compound, in assay [8], the call was inactive.
Turning to `C=CCN(CC=C)c1nc2ccccc2nc1C(C#N)C(=O)OC(C)C` (centres undefined), in assay [1], the cell count was determined as 639. The inhibition in assay [1] is -6.1% (inactive); in [2], -48.1% (inactive); in [4], -13.3% (inactive); in assay [9] it was 7.18% (inactive). This compound also gave a nuclei count in assay [2] of 173%. In addition, the z-score was -0.0253 in assay [3] (setting [10]), -0.36 in [3] (setting [11]) and 0.934 in assay [3] (setting [12]). Moreover, the fluorescence slope in assay [5] was -0.467 (inactive); in assay [7] it was 0.00206 (inactive). In assay [6], the NADPH fluorescence slope is -4.8e-05 (inactive). In addition, the compound was called inactive in assay [8].
On to `Cc1ccc2cc(CNC(C)C)c(=O)[nH]c2c1`, for which the cell count in assay [1] is 529. Also, the inhibition is -8.4% (inactive) in assay [1], 12.9% (inactive) in assay [2], 37.7% (inactive) in assay [4] and -6.41% (inactive) in assay [9]. Besides, the nuclei count in [2] worked out at 99.8%. Further, the values for the z-score in assay [3] (setting [10]), in [3] (setting [11]) and in [3] (setting [12]) were 2.86, -1.18 and -1.89, respectively. In addition, the fluorescence slope in assay [5] is -0.49 (inactive); in assay [7], 0.00672 (inactive). Moreover, the NADPH fluorescence slope in assay [6] is -2.7e-05 (inactive). Moreover, the call in assay [8] was inactive.
Consider `O=S(=O)(N[C@@H]1C[C@H]2CC[C@@H]1C2)c1cccs1`, for which the cell count in [1] came to 433. Also, the inhibition was -8.9% (inactive) in [1], -51.9% (inactive) in [2], 9.37% (inactive) in [4] and -1.87% (inactive) in assay [9]. Further, the nuclei count in assay [2] stood at 155%. For the same compound, the z-score in assay [3] (setting [10]) was 1.4; in assay [3] (setting [11]), -0.527; in assay [3] (setting [12]), -0.281. In addition, the figures for the fluorescence slope in [5] and in assay [7] were -0.458 (inactive) and 0.00569 (inactive), respectively. In [6], the NADPH fluorescence slope is -3.1e-05 (inactive). The result in assay [8] was inactive.
Regarding `O=c1c2ccccc2ncn1Cc1ccco1`, in [1], the cell count came out at 682. The inhibition is -8.5% (inactive) in assay [1], -74.2% (inactive) in assay [2], -15.1% (inactive) in assay [4] and 14.3% (inactive) in [9]. This compound also registered a nuclei count in [2] of 138%. Moreover, the z-score in assay [3] (setting [10]) was -0.419; in [3] (setting [11]), -1.56; in assay [3] (setting [12]), 0.938. Further, the fluorescence slope was -0.449 (inactive) in assay [5] and 0.00462 (inactive) in assay [7]. Further, in assay [6], the NADPH fluorescence slope was -3.2e-05 (inactive). In addition, the call in assay [8] was inactive.
On to `N#C/C(=C\c1c(N2CCC(C(N)=O)CC2)nc2ccccn2c1=O)S(=O)(=O)c1ccccc1`, for which the cell count in [1] was found to be 444. Also, the inhibition in assay [1] was -3.7% (inactive); in assay [2], -112% (inactive); in assay [4] it was 12.7% (inactive); in [9], 4.15% (inactive). For the same compound, the nuclei count in assay [2] is 144%. Further, the z-score in assay [3] (setting [10]) was 1.56; in assay [3] (setting [11]) it was -0.902; in [3] (setting [12]), -1.07. Moreover, the fluorescence slope in assay [5] is -0.423 (inactive); in assay [7] it was 0.00437 (inactive). Also, the NADPH fluorescence slope in assay [6] was -2.9e-05 (inactive). Further, the call in assay [8] was inactive.
Take `CC1(C)CC(=O)C(C=NCCN2CCN(CCc3ccccc3)CC2)=C(O)C1`: the cell count in assay [1] is 367. For the same compound, the inhibition was -0.8% (inactive) in [1], -22.3% (inactive) in assay [2], -2.69% (inactive) in assay [4] and -9.36% (inactive) in assay [9]. The compound also registered a nuclei count in assay [2] of 94.1%. For the same compound, the results for the z-score in assay [3] (setting [10]), in [3] (setting [11]) and in [3] (setting [12]) were -1.16, 0.888 and -1.15, respectively. The fluorescence slope is -0.506 (inactive) in assay [5] and 0.00481 (inactive) in [7]. In [6], the NADPH fluorescence slope was 1.2e-05 (inactive). Further, in assay [8], the compound was called inactive.
For `CCCn1nc(Oc2nc(SC)nc(N(C)C)n2)ccc1=O`, in assay [1], the cell count amounted to 340. For the same compound, the inhibition is -6.1% (inactive) in assay [1], -38% (inactive) in assay [2], 16.1% (inactive) in assay [4] and -11.7% (inactive) in [9]. In assay [2], this compound gave a nuclei count of 91.9%. Moreover, the figures for the z-score in [3] (setting [10]), in assay [3] (setting [11]) and in assay [3] (setting [12]) were 1.7, -0.0746 and -1.32, respectively. Also, the fluorescence slope in [5] was -0.491 (inactive); in assay [7] it was 0.00516 (inactive). Further, the NADPH fluorescence slope in [6] is 3.6e-05 (inactive). For the same compound, the compound was classed as inactive in assay [8].
Regarding `Cc1ccc(C(=O)NCC(C)(C)O)cc1`, the cell count in assay [1] came to 554. Besides, the inhibition in assay [1] was -5.3% (inactive); in assay [2] it was -1.3% (inactive); in assay [4], -3.95% (inactive); in assay [9], -5.2% (inactive). Also, the nuclei count in assay [2] came out at 87.7%. The z-score was -0.652 in assay [3] (setting [10]), -0.297 in assay [3] (setting [11]) and -0.959 in assay [3] (setting [12]). The fluorescence slope in assay [5] was -0.473 (inactive); in assay [7] it was 0.00553 (inactive). Further, the NADPH fluorescence slope in assay [6] is -8.2e-05 (inactive). Moreover, the compound was called inactive in assay [8].
